Measurements from ChEMBL document CHEMBL1154295, “Potent and selective steroidal inhibitors of 17beta-hydroxysteroid dehydrogenase type 7, an enzyme that catalyzes the reduction of the key hormones estrone and dihydrotestosterone” (J Med Chem, 2009).

Tests used:
[1] = target: T1, 3-keto-steroid reductase/17-beta-hydroxysteroid dehydrogenase 7 (Homo sapiens) (UniProt P56937); assay: Inhibition of human 17beta-HSD7 expressed in HEK293 cells assessed as inhibition of reduction of [14C]dihydrotestosterone into [14C]5alpha-androstane-3beta,17beta-diol at 3 uM after 18 hrs; format: cell-based
T1 sequence (whole entry): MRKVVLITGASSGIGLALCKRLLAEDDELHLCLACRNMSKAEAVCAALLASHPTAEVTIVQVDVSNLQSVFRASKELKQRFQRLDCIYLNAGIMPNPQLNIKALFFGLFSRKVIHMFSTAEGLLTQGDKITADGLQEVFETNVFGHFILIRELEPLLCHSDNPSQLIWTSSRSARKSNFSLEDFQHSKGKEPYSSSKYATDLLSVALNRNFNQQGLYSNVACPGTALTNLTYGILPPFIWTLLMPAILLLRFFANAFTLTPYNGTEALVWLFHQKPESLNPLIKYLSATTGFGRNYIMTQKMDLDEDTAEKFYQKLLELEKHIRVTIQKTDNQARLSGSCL
Summary of the method: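 Intact HEK-293 cells stably overexpressing h17β-HSD7 (pCMV-neo, G-418 selected) were plated at 500 000 cells/well in MEM with 10% fetal calf serum at 37 °C. Fresh medium received 15 000 cpm (~150 nM) [4-14C]-DHT plus ethanolic inhibitor, and cells were incubated 18 h. Steroids were extracted twice with diethyl ether. Assays were done in duplicate.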

[2] = target: T1, 3-keto-steroid reductase/17-beta-hydroxysteroid dehydrogenase 7 (Homo sapiens); details: HEK293, at 0.3 µM
[3] = target: T1, 3-keto-steroid reductase/17-beta-hydroxysteroid dehydrogenase 7 (Homo sapiens); details: HEK293, at 3 µM

| SMILES | inhibition [1] [%] | inhibition [2] [%] | inhibition [3] [%] |
| --- | --- | --- | --- |
| CCCCCCCN(C)C1CC[C@H]2[C@@H]3CC[C@H]4NC(=O)CC[C@]4(C)[C@H]3CC[C@]12C (stereo partly specified) | 69 |  |  |
| CCCCCCCN(C(=O)c1ccc(F)cc1)[C@H]1CC[C@H]2[C@@H]3CC[C@H]4N(C)C(=O)CC[C@]4(C)[C@H]3CC[C@]12C | 69 | 84 |  |
| CCCCCCCN(C(=O)c1c(F)cccc1F)[C@H]1CC[C@H]2[C@@H]3CC[C@H]4N(C)C(=O)CC[C@]4(C)[C@H]3CC[C@]12C | 69 | 84 |  |
| CCCCCN(C(=O)CCCC)[C@H]1CC[C@H]2[C@@H]3CC[C@H]4N(C)C(=O)CC[C@]4(C)[C@H]3CC[C@]12C |  | 27.3 | 79.7 |
| CN1C(=O)CC[C@]2(C)[C@H]3CC[C@]4(C)[C@@H](N(C=O)Cc5ccccc5)CC[C@H]4[C@@H]3CC[C@@H]12 |  | 31.6 | 77.6 |
| CC(=O)[C@H]1CC[C@H]2[C@@H]3CCC4=CC(=O)CC[C@]4(C)[C@H]3CC[C@]12C |  | 7.3 | 19.1 |
| CC(C)NC(=O)N(C1CC1)[C@H]1CC[C@H]2[C@@H]3CC[C@H]4N(C)C(=O)C=C[C@]4(C)[C@H]3CC[C@]12C |  | 3.6 | 2.5 |
| CCCC1CC[C@@]2(CC[C@H]3[C@@H]4CCc5cc(O)ccc5[C@H]4CC[C@@]32C)OC1=O (stereo partly specified) |  | 15.8 | 47.1 |
| CC1CC[C@@]2(CC[C@H]3[C@@H]4CCc5cc(O)ccc5[C@H]4CC[C@@]32C)OC1=O (stereo partly specified) |  | 14.4 | 32.1 |
| CC(=O)S[C@@H]1CC2=CC(=O)CC[C@]2(C)[C@H]2CC[C@@]3(C)[C@@H](CC[C@@]34CCC(=O)O4)[C@H]12 |  | 7.2 | 7.5 |
| C[C@]12CC[C@@H](O)C[C@@H]1CC[C@@H]1[C@@H]2CC[C@]2(C)[C@@H](O)CC[C@@H]12 |  | 1.1 | 8.4 |
| CN1C(=O)CC[C@]2(C)[C@H]3CC[C@]4(C)[C@@H](Nc5ccc([N+](=O)[O-])c(C(F)(F)F)c5)CC[C@H]4[C@@H]3CC[C@@H]12 |  | 66.1 | 100 |
| CC/C(=C(\c1ccccc1)c1ccc(OCCN(C)C)cc1)c1ccccc1 |  | 8.9 | 3.2 |
| CCCCCNC(=O)[C@H]1CC[C@H]2[C@@H]3CC[C@H]4N(C)C(=O)CC[C@]4(C)[C@H]3CC[C@]12C |  | 52.7 | 96.3 |
| CC1(C)C[C@@]2(CC[C@H]3[C@@H]4CCc5cc(O)ccc5[C@H]4CC[C@@]32C)OC1=O |  | 14.5 | 42.4 |
| CCCCCN(C=O)[C@H]1CC[C@H]2[C@@H]3CC[C@H]4NC(=O)CC[C@]4(C)[C@H]3CC[C@]12C |  | 35.2 | 89.1 |
| CN1C(=O)CC[C@]2(C)[C@H]3CC[C@]4(C)[C@@H](N(C(=O)NC5CCCCC5)C5CC5)CC[C@H]4[C@@H]3CC[C@@H]12 |  | 8.4 | 54.7 |
| CC1(C)CC[C@@]2(CC[C@H]3[C@@H]4CCc5cc(O)c(I)cc5[C@H]4CC[C@@]32C)OC1=O |  | 10 | 24.9 |
| C#C[C@]1(O)CC[C@H]2[C@@H]3CCc4cc(O)ccc4[C@H]3CC[C@@]21C |  | 8.3 | 3.4 |
| CC1(C)CC[C@@]2(CC[C@H]3[C@@H]4CCc5cc(C#N)ccc5[C@H]4CC[C@@]32C)OC1=O |  | 23.8 | 34.6 |
| C[C@]12CC[C@](O)(Cc3ccccc3)C[C@@H]1CC[C@@H]1[C@@H]2CC[C@]2(C)C(=O)CC[C@@H]12 |  | 19.3 | 22.2 |
| C[C@]12C[C@H](O)[C@H]3[C@@H](CCC4=CC(=O)CC[C@@]43C)[C@@H]1CC[C@@H]2C(=O)CO |  | 8.1 | 14.9 |
| CCCCCCCN(C=O)[C@H]1CC[C@H]2[C@@H]3CC[C@H]4N(C)C(=O)CC[C@]4(C)[C@H]3CC[C@]12C | 69 | 94 |  |
| O=C(c1ccc(OCN2CCCCC2)cc1)c1c(-c2ccc(O)cc2)sc2cc(O)ccc12 |  | 0 | 0 |
| C[C@]12CC[C@](O)(CCc3ccccc3)C[C@@H]1CC[C@@H]1[C@@H]2CC[C@]2(C)C(=O)CC[C@@H]12 |  | 0 | 17.4 |
| CC(C)(C#N)c1cc(Cn2cncn2)cc(C(C)(C)C#N)c1 |  | 6.5 | 0.3 |
| CCCN(CC1C2CC3CC(C2)CC1C3)C[C@@]1(O)CC[C@@]2(C)[C@@H](CC[C@@H]3[C@@H]2CC[C@]2(C)C(=O)CC[C@@H]32)C1 (stereo partly specified) |  | 29 | 18.8 |

| SMILES | inhibition [1] [%] | inhibition [2] [%] | inhibition [3] [%] |
| --- | --- | --- | --- |
| O=c1oc2cc(O)ccc2c2oc3cc(O)ccc3c12 |  | 5.5 | 2.3 |
| COC(=O)[C@H]1CC[C@H]2[C@@H]3CC=C4C=C(Cl)CC[C@]4(C)[C@H]3CC[C@]12C |  | 0.6 | 16.2 |
| C[C@]12CC[C@H](O)CC1=CC[C@@H]1[C@@H]2CC[C@]2(C)C(=O)CC[C@@H]12 |  | 5.7 | 12.1 |
| C[C@]12CC[C@H]3C(=CCc4cc(O)ccc43)[C@@H]1CC[C@@H]2O |  | 12.6 | 8.8 |
| C[C@]12CC[C@@H]3c4ccccc4CC[C@H]3[C@@H]1CC[C@@]21CCCC(=O)O1 |  | 6.1 | 4.7 |
| O=c1c(-c2ccc(O)cc2)coc2cc(O)cc(O)c12 |  | 0 | 0 |
| CN1C(=O)CC[C@]2(C)[C@H]3CC[C@@]4(C)[C@@H](CC[C@@]4(O)C#CC(C)(C)I)[C@@H]3CC[C@@H]12 |  | 20.2 | 72 |
| CC1CC(=O)O[C@]2(CC[C@H]3[C@@H]4CCc5cc(O)ccc5[C@H]4CC[C@@]32C)C1 (stereo partly specified) |  | 14 | 22.9 |
| CCC1(CC)CC[C@@]2(CC[C@H]3[C@@H]4CCc5cc(O)ccc5[C@H]4CC[C@@]32C)OC1=O |  | 15.2 | 39.6 |
| C[C@]12CCC(=O)C=C1CC[C@@H]1[C@@H]2[C@@H](O)C[C@]2(C=O)[C@@H](C(=O)CO)CC[C@@H]12 |  | 14.4 | 7.3 |
| CC(=O)C1CC[C@@]2(CC[C@H]3[C@@H]4CCc5cc(O)ccc5[C@H]4CC[C@@]32C)OC1=O (stereo partly specified) |  | 2.1 | 14.8 |
| CCCCCCN(C=O)[C@H]1CC[C@H]2[C@@H]3CC[C@H]4N(C)C(=O)CC[C@]4(C)[C@H]3CC[C@]12C |  | 94.1 | 100 |
| CN1C(=O)C=C[C@]2(C)[C@H]3CC[C@]4(C)[C@@H](N(C(=O)NC5CCCCC5)C5CC5)CC[C@H]4[C@@H]3CC[C@@H]12 |  | 8.2 | 0.8 |
| CN1C(=O)CC[C@]2(C)[C@H]3CC[C@]4(C)[C@@H](N(C=O)C5CCCCC5)CC[C@H]4[C@@H]3CC[C@@H]12 |  | 23.9 | 75.2 |
| C[C@]12CC[C@@H](O)C[C@H]1CC[C@@H]1[C@@H]2CC[C@]2(C)[C@@H](O)CC[C@@H]12 |  | 2.9 | 6 |
| CC1(C)CC[C@@]2(CC[C@H]3[C@@H]4CCc5c(cc(Cl)c(O)c5Cl)[C@H]4CC[C@@]32C)OC1=O |  | 20.2 | 37 |
| CN1C(=O)CC[C@]2(C)[C@H]3CC[C@]4(C)[C@@H](N(C(=O)c5ccccc5)c5ccccc5)CC[C@H]4[C@@H]3CC[C@@H]12 |  | 31.9 | 64.1 |
| CC1(C)CC[C@@]2(CC[C@H]3[C@@H]4CCc5cc(OS(=O)(=O)c6ccccc6)ccc5[C@H]4CC[C@@]32C)OC1=O |  | 11.7 | 29.5 |
| CC(C)C(=O)Nc1ccc([N+](=O)[O-])c(C(F)(F)F)c1 |  | 18.6 | 10.8 |
| COCCOc1ccc2c(c1)CC[C@@H]1[C@@H]2CC[C@@]2(C)[C@H]1CC[C@@]21CCC(C)(C)C(=O)O1 |  | 23.8 | 52.3 |
| CC1(C)CC[C@@]2(CC[C@H]3[C@@H]4CCc5cc(OP(=O)(O)O)ccc5[C@H]4CC[C@@]32C)OC1=O |  | 0 | 16.5 |
| CN1C(=O)CC[C@]2(C)[C@H]3CC[C@]4(C)[C@@H](N(C=O)C5CC5)CC[C@H]4[C@@H]3CC[C@@H]12 |  | 17.6 | 41.2 |
| CCC[C@]1(O)CC[C@H]2[C@@H]3CC[C@H]4N(C)C(=O)CC[C@]4(C)[C@H]3CC[C@@]21C |  | 47.6 | 98.5 |
| C[C@]12CC[C@@]3(C[C@H]1CC[C@@H]1[C@@H]2CC[C@]2(C)C(=O)CC[C@@H]12)CN(CC(CN1CCOCC1)OC(=O)CCC1CCCC1)C(=O)O3 (stereo partly specified) |  | 18.9 | 8.7 |
| C[C@]12CCC(=O)C(O)=C1CC[C@@H]1[C@@H]2CC[C@]2(C)C(=O)CC[C@@H]12 |  | 8.1 | 7.1 |
| CN(C)C(=O)c1ccc2c(c1)CC[C@@H]1[C@@H]2CC[C@@]2(C)[C@H]1CC[C@@]21CCC(C)(C)C(=O)O1 |  | 15.2 | 36.1 |
| CCCCCCCCCCN(C=O)C1CC[C@H]2[C@@H]3CC[C@H]4NC(=O)CC[C@]4(C)[C@H]3CC[C@]12C (stereo partly specified) | 69 |  |  |
